Laboratory results taken from ChEMBL document CHEMBL5046323, “Discovery of Phospholipase D Inhibitors with Improved Drug-like Properties and Central Nervous System Penetrance” (ACS Med Chem Lett, 2022).

Tests used:
[1] = Unbound brain concentration in sc dosed C57BL/6 mouse measured after 15 mins by LC-FTICR-MS analysis; type: ADME, organism-based; conditions: in vivo, 0.25 h
How it was run: (§1)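 Mice dosed subcutaneously at 10 mg/kg 15, 30 or 60 min before injection of 1-butanol-d10; tissues (liver, brain) collected 15 min after butanol injection for compound levels.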

[2] = Unbound brain concentration in sc dosed C57BL/6 mouse measured after 30 mins by LC-FTICR-MS analysis; type: ADME, organism-based; conditions: in vivo, 0.5 h; how it was run: as §1
[3] = target: Voltage-gated inwardly rectifying potassium channel KCNH2 (Homo sapiens, UniProt Q12809); experiment: Inhibition of human ERG; type: toxicity
Phospholipase D1 = target: T1, Phospholipase D1 (Homo sapiens, UniProt Q13393); experiment: Inhibition of PLD1 (unknown origin) expressed in human HEK cells by immunoprecipitation assay; type: cell-based
T1 sequence (Q13393 whole entry): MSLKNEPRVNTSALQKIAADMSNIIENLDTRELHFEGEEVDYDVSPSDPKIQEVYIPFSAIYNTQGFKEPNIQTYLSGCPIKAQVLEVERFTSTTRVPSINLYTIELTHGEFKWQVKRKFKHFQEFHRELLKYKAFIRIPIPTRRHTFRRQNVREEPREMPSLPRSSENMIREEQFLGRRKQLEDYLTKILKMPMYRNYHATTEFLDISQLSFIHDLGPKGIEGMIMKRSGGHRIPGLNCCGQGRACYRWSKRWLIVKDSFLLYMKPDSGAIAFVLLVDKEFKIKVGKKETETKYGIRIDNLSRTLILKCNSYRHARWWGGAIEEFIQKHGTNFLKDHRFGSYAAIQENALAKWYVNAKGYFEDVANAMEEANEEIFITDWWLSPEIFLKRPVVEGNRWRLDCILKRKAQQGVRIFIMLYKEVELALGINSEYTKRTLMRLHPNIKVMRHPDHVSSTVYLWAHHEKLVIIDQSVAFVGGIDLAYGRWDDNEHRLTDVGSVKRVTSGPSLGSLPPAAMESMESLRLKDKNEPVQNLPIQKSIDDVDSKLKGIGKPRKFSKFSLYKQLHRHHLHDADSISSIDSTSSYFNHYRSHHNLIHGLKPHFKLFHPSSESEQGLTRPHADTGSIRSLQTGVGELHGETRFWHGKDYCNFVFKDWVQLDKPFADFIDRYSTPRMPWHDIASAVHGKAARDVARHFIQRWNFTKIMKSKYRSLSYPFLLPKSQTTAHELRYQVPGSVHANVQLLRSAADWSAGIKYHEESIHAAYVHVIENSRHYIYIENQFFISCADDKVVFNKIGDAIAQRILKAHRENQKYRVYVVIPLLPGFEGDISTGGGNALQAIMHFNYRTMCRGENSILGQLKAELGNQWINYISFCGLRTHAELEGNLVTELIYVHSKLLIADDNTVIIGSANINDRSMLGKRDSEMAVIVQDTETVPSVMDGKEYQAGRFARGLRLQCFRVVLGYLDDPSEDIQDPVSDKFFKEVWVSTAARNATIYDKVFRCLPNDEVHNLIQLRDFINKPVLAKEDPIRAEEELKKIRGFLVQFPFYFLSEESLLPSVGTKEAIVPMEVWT

[4] = Drug concentration in sc dosed C57BL/6 mouse liver measured after 60 mins by LC-FTICR-MS analysis; type: ADME, organism-based; conditions: read-out: Ct; how it was run: as §1
[5] = Microsomal stability in rat liver microsomes assessed as intrinsic clearance; type: ADME, Microsome; conditions: read-out: CLH
How it was run: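 Intrinsic clearance (CLint) determined in rat or human liver microsomes.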

[6] = Apparent permeability in dog MDCK cells with low MDR1 expression
Cytochrome P450 2C19 = Cytochrome P450 2C19 (Homo sapiens, UniProt P33261); experiment: Inhibition of CYP2C19 (unknown origin); type: ADME
[7] = Plasma protein binding in sc dosed C57BL/6 mouse by LC-MS/MS analysis; type: ADME, organism-based; conditions: in vivo
[8] = Tmax in sc dosed C57BL/6 mouse by LC-MS/MS analysis; type: ADME, organism-based; conditions: in vivo
[9] = Unbound brain concentration in sc dosed C57BL/6 mouse measured after 60 mins by LC-FTICR-MS analysis; type: ADME, organism-based; conditions: in vivo, 1 h; how it was run: as §1
[10] = Drug concentration in sc dosed C57BL/6 mouse brain measured after 15 mins by LC-FTICR-MS analysis; type: ADME, organism-based; conditions: read-out: Ct; how it was run: as §1
[11] = Plasma protein binding in sc dosed C57BL/6 mouse assessed as unbound fraction by LC-MS/MS analysis; type: ADME, organism-based; conditions: in vivo
Cytochrome P450 2D6 = Cytochrome P450 2D6 (Homo sapiens, UniProt P10635); experiment: Inhibition of CYP2D6 (unknown origin); type: ADME
Chain of Cytochrome P450 2D6 (P10635 whole entry): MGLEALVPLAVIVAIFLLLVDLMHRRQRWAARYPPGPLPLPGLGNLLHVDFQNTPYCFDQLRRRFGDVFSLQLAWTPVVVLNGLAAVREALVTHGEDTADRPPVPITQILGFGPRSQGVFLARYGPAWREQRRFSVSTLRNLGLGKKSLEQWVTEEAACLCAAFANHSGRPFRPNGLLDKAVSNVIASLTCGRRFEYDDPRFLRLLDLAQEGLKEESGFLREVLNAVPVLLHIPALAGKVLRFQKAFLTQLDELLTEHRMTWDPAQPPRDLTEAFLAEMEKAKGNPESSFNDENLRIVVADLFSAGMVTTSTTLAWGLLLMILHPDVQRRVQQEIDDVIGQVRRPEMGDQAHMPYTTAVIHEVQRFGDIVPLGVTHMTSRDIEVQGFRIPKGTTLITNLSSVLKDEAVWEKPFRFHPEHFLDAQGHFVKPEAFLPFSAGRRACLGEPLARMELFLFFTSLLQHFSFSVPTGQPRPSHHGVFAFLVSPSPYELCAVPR

Chain of Cytochrome P450 2C19 (P33261 whole entry): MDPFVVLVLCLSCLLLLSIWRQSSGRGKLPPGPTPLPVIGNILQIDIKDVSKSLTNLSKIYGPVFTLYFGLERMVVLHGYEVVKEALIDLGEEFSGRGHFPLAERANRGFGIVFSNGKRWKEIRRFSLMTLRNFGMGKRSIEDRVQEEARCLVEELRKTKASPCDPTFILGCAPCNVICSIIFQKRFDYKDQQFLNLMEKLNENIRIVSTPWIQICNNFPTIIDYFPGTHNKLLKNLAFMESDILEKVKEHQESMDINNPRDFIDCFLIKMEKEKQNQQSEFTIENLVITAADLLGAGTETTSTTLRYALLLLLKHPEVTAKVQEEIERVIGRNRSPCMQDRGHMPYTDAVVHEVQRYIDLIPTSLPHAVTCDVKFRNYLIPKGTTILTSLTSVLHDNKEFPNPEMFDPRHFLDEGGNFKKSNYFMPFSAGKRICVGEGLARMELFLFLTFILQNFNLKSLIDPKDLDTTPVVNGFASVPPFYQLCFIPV
Chain of Voltage-gated inwardly rectifying potassium channel KCNH2 (Q12809 whole entry): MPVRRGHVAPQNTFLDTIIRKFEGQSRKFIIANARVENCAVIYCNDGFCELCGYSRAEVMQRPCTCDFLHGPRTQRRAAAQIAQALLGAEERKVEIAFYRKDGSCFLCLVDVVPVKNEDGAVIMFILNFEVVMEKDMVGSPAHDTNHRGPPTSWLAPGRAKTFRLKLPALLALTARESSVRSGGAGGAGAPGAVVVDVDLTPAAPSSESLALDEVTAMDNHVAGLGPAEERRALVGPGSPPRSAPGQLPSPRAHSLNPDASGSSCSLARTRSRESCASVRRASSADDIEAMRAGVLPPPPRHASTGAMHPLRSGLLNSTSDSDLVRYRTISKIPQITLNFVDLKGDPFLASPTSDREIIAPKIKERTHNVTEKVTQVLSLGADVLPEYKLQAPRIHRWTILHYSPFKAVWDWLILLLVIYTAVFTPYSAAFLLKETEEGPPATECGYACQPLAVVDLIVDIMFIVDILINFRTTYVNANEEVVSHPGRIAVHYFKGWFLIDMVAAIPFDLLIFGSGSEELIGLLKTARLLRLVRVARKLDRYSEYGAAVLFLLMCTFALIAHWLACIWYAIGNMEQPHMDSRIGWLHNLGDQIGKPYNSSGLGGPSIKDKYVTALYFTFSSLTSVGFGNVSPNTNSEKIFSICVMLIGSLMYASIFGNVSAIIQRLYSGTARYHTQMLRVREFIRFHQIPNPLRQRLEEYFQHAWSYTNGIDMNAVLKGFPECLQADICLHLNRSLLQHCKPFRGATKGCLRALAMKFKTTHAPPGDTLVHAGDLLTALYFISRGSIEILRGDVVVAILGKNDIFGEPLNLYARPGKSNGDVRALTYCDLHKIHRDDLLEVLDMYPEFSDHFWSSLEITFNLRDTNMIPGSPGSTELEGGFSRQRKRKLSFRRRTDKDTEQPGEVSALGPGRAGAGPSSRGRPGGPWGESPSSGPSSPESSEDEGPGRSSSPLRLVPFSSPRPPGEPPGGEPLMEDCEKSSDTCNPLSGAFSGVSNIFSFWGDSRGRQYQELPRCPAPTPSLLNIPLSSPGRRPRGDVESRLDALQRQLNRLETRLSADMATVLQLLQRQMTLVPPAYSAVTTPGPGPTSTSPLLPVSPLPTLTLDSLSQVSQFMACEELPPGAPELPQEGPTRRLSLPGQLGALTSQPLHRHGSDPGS

C[C@@H]1CN(C(=O)[C@H](C)N2CCC(n3c(=O)[nH]c4ccccc43)CC2)C[C@@H](C)N1
Drug uptake(free) [1]: 38.1 nM | Drug uptake(free) [2]: 49.5 nM | IC50 [3]: > 30 µM | IC50 (Phospholipase D1): 0.044 µM | concentration at 1 h [4]: 7380 ng/g | CLint scaled [5]: 64 mL/min/kg | Papp [6]: 5.1 ×10⁻⁶ cm/s | IC50 (Cytochrome P450 2C19): > 10 µM | PPB [7]: 17.2% | Tmax [8]: 26.4 min | Drug uptake(free) [9]: 53.2 nM | concentration at 0.25 h [10]: 83.8 ng/g | Fu [11]: 17.5% | IC50 (Cytochrome P450 2D6): > 10 µM
